ChEMBL document CHEMBL1938357, “Inhibition of Dengue virus and West Nile virus proteases by click chemistry-derived benz[d]isothiazol-3(2H)-one derivatives” (Bioorg Med Chem, 2012)
The source made the active and inactive calls. The calls are words filed in the database; no cut-off is given here.

Key:
dengue virus type 2 [1] = test: Inhibition of Dengue virus 2 NS2B-NS3 protease expressed in Escherichia coli using Bz-Nle-Lys-Arg-Arg-AMC as substrate at 25 uM measured every 90 sec upto 30 mins by spectrofluorometry
How it was run: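 DENV2 NS2B(hydrophilic cofactor)-NS3pro, linked via Q-R and expressed in E. coli Top 10 F′, at 25 nM in 200 mM Tris-HCl pH 9.5, 6 mM NaCl, 30% glycerol. Compound at 25 μM (1% DMSO final) was pre-incubated at room temperature with enzyme. Bz-Nle-Lys-Arg-Arg-AMC added at 5.0 μM; read at 37 °C, ex 380/em 460 nm, every 90 s up to 30 min. % inhibition from RFU ± compound; triplicate averages.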

dengue virus type 2 [2] = test: Inhibition of Dengue virus 2 NS2B-NS3 protease expressed in Escherichia coli using Bz-Nle-Lys-Arg-Arg-AMC as substrate at 25 uM measured every 90 sec upto 30 mins by spectrofluorometry in the presence of 0.1% CHAPS
How it was run: (§1)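 Detergent re-screen: 200 mM Tris-HCl pH 9.5, 6 mM NaCl, 30% glycerol, 0.1% CHAPS, with DENV2 NS2B-NS3pro at 25 nM or WNV NS2BH-NS3pro (5-residue spacer) at 28 nM. Compound at 25 μM, 1% DMSO final, pre-incubated at room temperature with enzyme. Substrate Bz-Nle-Lys-Arg-Arg-AMC at 5.0 μM; fluorescence at 380/460 nm at 37 °C over 30 min. Percent inhibition from RFU with vs without compound; triplicate averages.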

[3] = Inhibition of Dengue virus 2 NS2B-NS3 protease expressed in Escherichia coli using Bz-Nle-Lys-Arg-Arg-AMC as substrate measured every 90 sec upto 30 mins by spectrofluorometry; design: species or system dengue virus type 2
How it was run: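 Inhibitors at 10 nM, 50 nM, 0.1, 1, 2, 5, 10 and 25 μM were incubated 15 min with DENV2 NS2B-NS3pro (50 nM) in 200 mM Tris-HCl, 6 mM NaCl, 30% glycerol, pH 9.5. Bz-Nle-Lys-Arg-Arg-AMC (5.0 μM) was then added. Signal recorded at 37 °C (ex 380, em 460 nm) with buffer subtracted. IC50 derived by curve fitting.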

West Nile virus = test: Inhibition of West Nile virus NS2B-NS3 protease expressed in Escherichia coli using Bz-Nle-Lys-Arg-Arg-AMC as substrate at 25 uM measured every 90 sec upto 30 mins by spectrofluorometry; how it was run: as §1
[4] = Inhibition of Dengue virus 2 NS2B-NS3 protease expressed in Escherichia coli using Bz-Nle-Lys-Arg-Arg-AMC as substrate by spectrofluorometry; design: species or system dengue virus type 2

Row | SMILES | inhibition (dengue virus type 2 [1]) | inhibition (dengue virus type 2 [2]) | IC50 [3] [µM] | inhibition (West Nile virus) | Ki [4] [µM]
1 | COC(=O)c1cccc(Cn2cc(COc3cccc(NC(=O)Cn4sc5ccccc5c4=O)c3)nn2)c1 | Active | Active | – | – | –
2 | O=C(Cn1cc(COc2cccc(NC(=O)Cn3sc4ccccc4c3=O)c2)nn1)Nc1ccc(Oc2ccccc2)cc1 | Active | Active | 4.45 | Active | –
3 | O=C(Cn1cc(COc2cccc(NC(=O)Cn3sc4ccccc4c3=O)c2)nn1)Nc1cccc(Oc2ccccc2)c1 | Active | Active | 4.59 | Active | –
4 | O=C(Cn1sc2ccccc2c1=O)Nc1cccc(OCc2cn(CC(=O)Nc3ccccc3Oc3ccccc3)nn2)c1 | Active | Active | 3.48 | Active | 4.77
5 | O=C(O)Cn1cc(CNC(=O)Cn2sc3ccccc3c2=O)nn1 | inactive | – | – | – | –
6 | O=C(Cn1sc2ccccc2c1=O)NCc1cn(Cc2ccc(F)cc2)nn1 | inactive | – | – | – | –
7 | O=C(Cn1sc2ccccc2c1=O)NCc1cn(CC(=O)Nc2ccc(Oc3ccccc3)cc2)nn1 | Active | Active | 4.87 | Active | –
8 | O=C(Cn1sc2ccccc2c1=O)NCc1cn(CC(=O)Nc2ccccc2Oc2ccccc2)nn1 | inactive | – | – | – | –
9 | CC(C)(C)OC(=O)Cn1cc(CNC(=O)Cn2sc3ccccc3c2=O)nn1 | inactive | – | – | – | –
10 | O=C(Cn1cc(COc2cccc(NC(=O)Cn3sc4ccccc4c3=O)c2)nn1)Nc1ccccc1 | Active | Active | 13.4 | Active | –
11 | O=C(Cn1sc2ccccc2c1=O)Nc1cccc(OCc2cn(CC(=O)c3ccccc3)nn2)c1 | Active | Active | 6.22 | Active | –
12 | COC(=O)c1cccc(Cn2cc(CNC(=O)Cn3sc4ccccc4c3=O)nn2)c1 | inactive | – | – | – | –

Second part, led by results:

Row | inhibition (dengue virus type 2 [1]) | inhibition (dengue virus type 2 [2]) | IC50 [3] [µM] | inhibition (West Nile virus) | SMILES | Ki [4] [µM]
13 | inactive | – | – | – | COc1ccc(Cn2cc(CNC(=O)Cn3sc4ccccc4c3=O)nn2)cc1 | –
14 | inactive | – | – | – | O=C(Cn1sc2ccccc2c1=O)NCc1cn(CCOc2ccccc2)nn1 | –
15 | inactive | – | – | – | O=C(Cn1sc2ccccc2c1=O)NCc1cn(CC(=O)c2ccccc2)nn1 | –
16 | inactive | – | – | – | O=C(Cn1sc2ccccc2c1=O)NCc1cn(CCCc2ccccc2)nn1 | –
17 | inactive | – | – | – | O=C(Cn1sc2ccccc2c1=O)NCc1cn(CC(=O)Nc2ccccc2)nn1 | –
18 | inactive | – | – | – | O=C(Cn1sc2ccccc2c1=O)NCc1cn(Cc2cccc(F)c2)nn1 | –
19 | inactive | – | – | – | O=C(Cn1sc2ccccc2c1=O)NCc1cn(CSc2ccccc2)nn1 | –
20 | inactive | – | – | – | O=C(Cn1sc2ccccc2c1=O)NCc1cn(CCc2ccccc2)nn1 | –
21 | inactive | – | – | – | O=C(Cn1sc2ccccc2c1=O)NCc1cn(Cc2ccccc2)nn1 | –
22 | Active | Active | – | – | O=C(Cn1sc2ccccc2c1=O)NCc1cn(CC(=O)Nc2cccc(Oc3ccccc3)c2)nn1 | –
